Here are results for 25 compounds from ChEMBL document CHEMBL4014338, “Discovery of Small Molecules as Multi-Toll-like Receptor Agonists with Proinflammatory and Anticancer Activities” (J Med Chem, 2017).

Calls of active or inactive are those of the source. The rule behind the calls is not given here.

As a reminder, the EC50 is the midpoint of the concentration-response curve.

The target of one data set is T1, Toll-like receptor 3 (Homo sapiens, UniProt O15455).
T1 sequence (O15455 whole entry): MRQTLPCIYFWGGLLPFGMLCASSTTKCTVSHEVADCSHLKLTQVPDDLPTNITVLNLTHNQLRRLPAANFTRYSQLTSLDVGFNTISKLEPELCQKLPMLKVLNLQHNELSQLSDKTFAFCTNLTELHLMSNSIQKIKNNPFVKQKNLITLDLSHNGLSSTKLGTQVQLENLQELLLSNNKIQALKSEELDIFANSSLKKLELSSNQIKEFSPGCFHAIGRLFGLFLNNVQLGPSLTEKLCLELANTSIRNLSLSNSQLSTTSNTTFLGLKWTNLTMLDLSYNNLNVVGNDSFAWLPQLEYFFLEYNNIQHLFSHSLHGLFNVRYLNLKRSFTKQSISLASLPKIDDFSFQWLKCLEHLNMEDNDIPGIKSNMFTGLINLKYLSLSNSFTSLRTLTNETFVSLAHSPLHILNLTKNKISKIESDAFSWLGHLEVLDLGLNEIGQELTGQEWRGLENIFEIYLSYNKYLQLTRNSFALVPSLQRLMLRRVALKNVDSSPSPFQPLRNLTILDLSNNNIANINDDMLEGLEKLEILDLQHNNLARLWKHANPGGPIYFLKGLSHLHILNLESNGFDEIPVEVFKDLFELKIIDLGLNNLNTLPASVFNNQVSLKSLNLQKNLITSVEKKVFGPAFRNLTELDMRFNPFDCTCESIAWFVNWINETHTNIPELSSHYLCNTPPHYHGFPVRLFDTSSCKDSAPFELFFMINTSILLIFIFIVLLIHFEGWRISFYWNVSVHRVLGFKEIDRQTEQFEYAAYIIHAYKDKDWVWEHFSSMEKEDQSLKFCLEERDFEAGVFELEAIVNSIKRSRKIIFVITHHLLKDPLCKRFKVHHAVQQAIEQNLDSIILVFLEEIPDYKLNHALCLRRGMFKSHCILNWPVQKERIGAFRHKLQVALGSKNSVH
In words: Agonist activity at human TLR3 expressed in HEK293 cells assessed as induction of NF-kB activation-mediated SEAP production after 24 hrs by HTS assay. In kind it is cell-based.
Conditions: not given
Summed up: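 Stable HEK293 lines expressing a single hTLR plus a SEAP reporter, grown in DMEM/10% FBS with selective antibiotics. Seeded at 5 × 10^4 cells/well for 24 h at 37 °C, then treated 24 h. Supernatant mixed with QUANTI-Blue, 1 h at 37 °C, OD 620 nm. Cognate agonists: Pam3CSK4 (TLR2), poly I:C (TLR3), LPS (TLR4), FLA-BS (TLR5), R848 (TLR7). EC50 as mean ± SD.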
As for `CC1(C)C=Cc2cc(OCc3ccc([N+](=O)[O-])cc3)c(OCc3ccc([N+](=O)[O-])cc3)cc2O1`, the EC50 amounted to 22.3 µM.

In the case of `CC1(C)CC(O)c2cc(OCc3ccc([N+](=O)[O-])cc3)c(OCc3ccc([N+](=O)[O-])cc3)cc2O1` (stereo not given), the EC50 was 42.5 µM.

The test system of the next data set is HEK293. In words: Cytotoxicity against HEK293 cells at 25 uM. The format is cell-based. As to conditions: human, hek293, 25 µM.
As for `CC1(C)C=Cc2cc(OCc3ccc([N+](=O)[O-])cc3)c(OCc3ccc([N+](=O)[O-])cc3)cc2O1`, the Activity entry was “Non-Toxic”.

A further data set addresses Toll-like receptor 3 (Homo sapiens) (UniProt O15455). In words: Agonist activity at human TLR3 expressed in HEK293 cells assessed as induction of NF-kB activation-mediated SEAP production at 25 uM after 24 hrs by HTS assay relative to control. In kind it is cell-based.
Conditions: not given
Summed up: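 hTLR3 HEK293 SEAP reporter cells seeded at 5 × 10^4 cells/well for 24 h, exposed to 25 μM for 24 h. Supernatant SEAP detected with QUANTI-Blue (1 h, 37 °C, OD 620 nm). Activation normalized to untreated cells and expressed as fold change.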
As for `CC1(C)C=Cc2cc(OCc3ccc(F)c(F)c3)c(OCc3ccc(F)c(F)c3)cc2O1`, the fold change (FC) amounted to 0.99.

For the compound `CC1(C)CC(=O)c2cc(OCc3ccc([N+](=O)[O-])c(F)c3)c(OCc3ccc([N+](=O)[O-])c(F)c3)cc2O1`, the fold change (FC) was determined as 1.22.

Turning to `O=[N+]([O-])c1ccc(COc2cc3c(cc2OCc2ccc([N+](=O)[O-])cc2)OC2(C=C3)CCCC2)cc1`, the fold change (FC) turned out to be 1.22.

On to `CC1(C)CC(=O)c2cc(OCc3ccc([N+](=O)[O-])cc3)c(OCc3ccc([N+](=O)[O-])cc3)cc2O1`, for which the fold change (FC) came to 1.76.

Consider `CC1(C)CC(=O)c2cc(OCc3ccc(C(F)(F)F)cc3)c(OCc3ccc(C(F)(F)F)cc3)cc2O1`, for which the fold change (FC) was determined as 1.19.

With `CC1(C)C=Cc2cc(OCc3ccc([N+](=O)[O-])cc3)c(OCc3ccc([N+](=O)[O-])cc3)cc2O1`, the fold change (FC) is 5.34.

As for `CC1(C)C=Cc2cc(O)c(OCc3ccc([N+](=O)[O-])cc3)cc2O1`, the fold change (FC) was 1.17.

In the case of `CC1(C)C=Cc2cc(OCc3ccccc3)c(OCc3ccccc3)cc2O1`, the fold change (FC) came to 1.09.

As for `O=[N+]([O-])c1ccc(COc2cc3c(cc2OCc2ccc([N+](=O)[O-])cc2)OC2(C=C3)CCCCCC2)cc1`, the fold change (FC) turned out to be 1.07.

On to `CC1(C)CC(O)c2cc(OCc3ccc([N+](=O)[O-])c(F)c3)c(OCc3ccc([N+](=O)[O-])c(F)c3)cc2O1` (stereo not given), for which the fold change (FC) stood at 2.34.

On to `CC1(C)CC(=O)c2cc(OCc3ccc(F)c(F)c3)c(OCc3ccc(F)c(F)c3)cc2O1`, for which the fold change (FC) stood at 1.22.

As to `CC1(C)CC(O)c2cc(OCc3ccc([N+](=O)[O-])cc3)c(OCc3ccc([N+](=O)[O-])cc3)cc2O1` (stereo not given), the fold change (FC) is 2.5.

Regarding `CC1(C)CC(O)c2cc(OCc3ccc(C(F)(F)F)cc3)c(OCc3ccc(C(F)(F)F)cc3)cc2O1` (stereo not given), the fold change (FC) came out at 2.36.

Consider `COc1ccc(COc2cc3c(cc2OCc2ccc(OC)c(F)c2)C(=O)CC(C)(C)O3)cc1F`, for which the fold change (FC) was 1.08.

Turning to `CCC1(CC)C=Cc2cc(OCc3ccc([N+](=O)[O-])cc3)c(OCc3ccc([N+](=O)[O-])cc3)cc2O1`, the fold change (FC) is 1.16.

Take `COc1ccc(COc2cc3c(cc2OCc2ccc(OC)c(F)c2)C(O)CC(C)(C)O3)cc1F` (stereo not given): the fold change (FC) came to 1.34.

On to `CC1(C)C=Cc2cc(OC(=O)c3ccc([N+](=O)[O-])cc3)c(OC(=O)c3ccc([N+](=O)[O-])cc3)cc2O1`, for which the fold change (FC) came to 1.65.

`CC1(C)C=Cc2cc(OCc3cccc([N+](=O)[O-])c3)c(OCc3cccc([N+](=O)[O-])c3)cc2O1`: the fold change (FC) turned out to be 1.1.

`CC1(C)C=Cc2cc(OCc3ccc(C(F)(F)F)cc3)c(OCc3ccc(C(F)(F)F)cc3)cc2O1`: the fold change (FC) worked out at 0.99.

Turning to `COc1ccc(COc2cc3c(cc2OCc2ccc(OC)c(F)c2)OC(C)(C)C=C3)cc1F`, the fold change (FC) came out at 1.06.

For `COc1cc2c(cc1OCc1ccc([N+](=O)[O-])cc1)C=CC(C)(C)O2`, the fold change (FC) is 1.19.

`O=[N+]([O-])c1ccc(COc2cc3c(cc2OCc2ccc([N+](=O)[O-])cc2)OC2(C=C3)CCCCC2)cc1`: the fold change (FC) came out at 1.

With `CC1(C)C=Cc2cc(OCc3ccccc3[N+](=O)[O-])c(OCc3ccccc3[N+](=O)[O-])cc2O1`, the fold change (FC) was 1.08.

`CC1(C)C=Cc2cc(OCc3ccc([N+](=O)[O-])c(F)c3)c(OCc3ccc([N+](=O)[O-])c(F)c3)cc2O1`: the fold change (FC) turned out to be 1.24.

In the case of `CC1(C)CC(O)c2cc(OCc3ccc(F)c(F)c3)c(OCc3ccc(F)c(F)c3)cc2O1` (stereo not given), the fold change (FC) turned out to be 0.95.

The target is the same in another data set. In words: Agonist activity at human TLR3 expressed in HEK293 cells assessed as induction of NF-kB activation-mediated SEAP production at 30 uM after 24 hrs by HTS assay.
Conditions: not given
In kind it is cell-based. Summed up: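 HTS in HEK293 cells stably expressing human TLR3 plus an NF-κB-inducible SEAP reporter, seeded at 20,000 cells/well and run in duplicate. Library compounds in DMSO at 30 μM final. Poly I:C 5 μg/mL served as positive control and cells + medium + DMSO as negative control. SEAP in supernatant read by QUANTI-Blue; assay quality judged by Z′ factor.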
In the case of `CC1(C)C=Cc2cc(OCc3ccc([N+](=O)[O-])cc3)c(OCc3ccc([N+](=O)[O-])cc3)cc2O1`, the result was Active.

For a further data set, the species on record is Homo sapiens. In words: Activation of NF-kB in HEK293 cells assessed as SEAP production at 30 uM after 24 hrs by HTS assay. In kind it is cell-based.
Conditions: not given
Summed up:
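hTLR3-transfected HEK293 cells carrying an NF-κB-inducible SEAP reporter, seeded at 20,000 cells/well in duplicate; library compounds in DMSO at 30 μM final. Poly I:C 5 μg/mL as positive control; cells + medium + DMSO as negative control. SEAP in supernatant read by QUANTI-Blue; hits ranked on RMS values.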
Turning to `CC1(C)C=Cc2cc(OCc3ccc([N+](=O)[O-])cc3)c(OCc3ccc([N+](=O)[O-])cc3)cc2O1`, the result was inactive.
